According to ChEMBL document CHEMBL1828575, “Design, synthesis and antiproliferative activities of biarylolefins based on polyhydroxylated and carbohydrate scaffolds” (Eur J Med Chem, 2011):
Calls of active or inactive are those of the source. The rule behind the calls is not given here.

Legend:
[1] = tested on: HCT-116; test: Cytotoxicity against human HCT116 cells at 10^-6 M after 72 hrs by MTS assay; type: functional; conditions: HCT-116, 72 h, read-out: GI
How it was run: (§1)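 Cells grown in RPMI with 10% fetal calf serum, penicillin, streptomycin and fungizone under 5% CO₂. Plated in 96-well plates and dosed 24 h later with compound in DMSO (1% final DMSO; controls got DMSO alone). After 72 h, MTS was added for 3 h at 37 °C and A490 read. Inhibition = (1 − OD treated/OD control) × 100, in triplicate.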

[2] = tested on: PC-3; test: Antiproliferative activity against human PC3 cells after 72 hrs by MTS assay; type: functional, cell-based; conditions: PC-3, 72 h
How it was run: (§2)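 Cell lines grown in RPMI with 10% fetal calf serum plus penicillin, streptomycin and fungizone under 5% CO2. Compounds in DMSO (1% final; controls got DMSO alone) were added 24 h after plating. After 72 h exposure, MTS was added for 3 h at 37 °C and A490 read. Inhibition = (1 − OD treated/OD control)×100, in triplicate. IC50s came from separate duplicate dose-response experiments.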

[3] = tested on: HL-60; test: Cytotoxicity against human HL60 cells at 10^-6 M after 72 hrs by MTS assay; type: functional; conditions: HL-60, 72 h, read-out: GI; how it was run: as §1
[4] = tested on: MCF7; test: Cytotoxicity against human MCF7 cells at 10^-6 M after 72 hrs by MTS assay; type: functional; conditions: MCF7, 72 h, read-out: GI
[5] = tested on: SK-OV-3; test: Antiproliferative activity against human SKOV3 cells after 72 hrs by MTS assay; type: functional, cell-based; conditions: SK-OV-3, 72 h; how it was run: as §2
[6] = tested on: SK-OV-3; test: Cytotoxicity against human SKOV3 cells at 10^-5 M after 72 hrs by MTS assay; type: functional; conditions: SK-OV-3, 72 h, read-out: GI
How it was run: (§3)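 Preliminary screen at 10^-5 and 10^-6 M. Cells were grown in RPMI with 10% fetal calf serum plus penicillin, streptomycin and fungizone under 5% CO₂, plated in 96-well plates, and dosed 24 h later from DMSO stocks (1% DMSO final, same in controls). After 72 h, MTS was added for 3 h at 37 °C and absorbance read at 490 nm. Inhibition was calculated as (1 − OD treated/OD control) × 100, in triplicate.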

[7] = tested on: OVCAR-8; test: Antiproliferative activity against human OVCAR8 cells after 72 hrs by MTS assay; type: functional, cell-based; conditions: OVCAR-8, 72 h; how it was run: as §2
[8] = Antiproliferative activity against human MDA231 cells after 72 hrs by MTS assay; type: functional, cell-based; conditions: MDA-MB-231, 72 h; how it was run: as §2
[9] = tested on: HT-29; test: Cytotoxicity against human HT-29 cells at 10^-6 M after 72 hrs by MTS assay; type: functional; conditions: HT-29, 72 h, read-out: GI; how it was run: as §1
[10] = tested on: HCT-15; test: Cytotoxicity against human HCT15 cells at 10^-6 M after 72 hrs by MTS assay; type: functional; conditions: HCT-15, 72 h, read-out: GI; how it was run: as §1
[11] = tested on: SF-268; test: Cytotoxicity against human SF268 cells at 10^-5 M after 72 hrs by MTS assay; type: functional; conditions: SF-268, 72 h, read-out: GI; how it was run: as §3
[12] = tested on: SF-268; test: Cytotoxicity against human SF268 cells at 10^-6 M after 72 hrs by MTS assay; type: functional; conditions: SF-268, 72 h, read-out: GI; how it was run: as §3
[13] = tested on: HT-29; test: Cytotoxicity against human HT-29 cells at 10^-5 M after 72 hrs by MTS assay; type: functional; conditions: HT-29, 72 h, read-out: GI; how it was run: as §1
[14] = Antiproliferative activity against human HL60R cells after 72 hrs by MTS assay; type: functional, cell-based
[15] = Cytotoxicity against human HL60R cells at 10^-6 M after 72 hrs by MTS assay; type: functional; conditions: read-out: GI; how it was run: as §1
[16] = tested on: OVCAR-8; test: Cytotoxicity against human OVCAR8 cells at 10^-6 M after 72 hrs by MTS assay; type: functional; conditions: OVCAR-8, 72 h, read-out: GI; how it was run: as §3
[17] = tested on: K562; test: Cytotoxicity against human K562 cells at 10^-5 M after 72 hrs by MTS assay; type: functional; conditions: K562, 72 h, read-out: GI; how it was run: as §1
[18] = tested on: K562; test: Antiproliferative activity against human K562 cells after 72 hrs by MTS assay; type: functional, cell-based; conditions: K562, 72 h; how it was run: as §2
[19] = tested on: HCT-116; test: Cytotoxicity against human HCT116 cells at 10^-5 M after 72 hrs by MTS assay; type: functional; conditions: HCT-116, 72 h, read-out: GI; how it was run: as §1
[20] = tested on: MIA PaCa-2; test: Cytotoxicity against human MIAPaCa2 cells at 10^-5 M after 72 hrs by MTS assay; type: functional; conditions: MIA PaCa-2, 72 h, read-out: GI
[21] = tested on: K562; test: Cytotoxicity against human K562 cells at 10^-6 M after 72 hrs by MTS assay; type: functional; conditions: K562, 72 h, read-out: GI; how it was run: as §1
[22] = tested on: SF-268; test: Antiproliferative activity against human SF268 cells after 72 hrs by MTS assay; type: functional, cell-based; conditions: SF-268, 72 h; how it was run: as §2
[23] = tested on: SK-OV-3; test: Cytotoxicity against human SKOV3 cells at 10^-6 M after 72 hrs by MTS assay; type: functional; conditions: SK-OV-3, 72 h, read-out: GI; how it was run: as §3
[24] = tested on: OVCAR-8; test: Cytotoxicity against human OVCAR8 cells at 10^-5 M after 72 hrs by MTS assay; type: functional; conditions: OVCAR-8, 72 h, read-out: GI; how it was run: as §3
[25] = tested on: MIA PaCa-2; test: Cytotoxicity against human MIAPaCa2 cells at 10^-6 M after 72 hrs by MTS assay; type: functional; conditions: MIA PaCa-2, 72 h, read-out: GI
[26] = tested on: PC-3; test: Cytotoxicity against human PC3 cells at 10^-5 M after 72 hrs by MTS assay; type: functional; conditions: PC-3, 72 h, read-out: GI; how it was run: as §3
[27] = tested on: HL-60; test: Antiproliferative activity against human HL60 cells after 72 hrs by MTS assay; type: functional, cell-based; conditions: HL-60, 72 h; how it was run: as §2
[28] = tested on: A549; test: Cytotoxicity against human A549 cells at 10^-5 M after 72 hrs by MTS assay; type: functional; conditions: A549, 72 h, read-out: GI; how it was run: as §1
[29] = tested on: PC-3; test: Cytotoxicity against human PC3 cells at 10^-6 M after 72 hrs by MTS assay; type: functional; conditions: PC-3, 72 h, read-out: GI; how it was run: as §3
[30] = Cytotoxicity against human HL60R cells at 10^-5 M after 72 hrs by MTS assay; type: functional, HL-60; conditions: read-out: GI; how it was run: as §1
[31] = tested on: HCT-15; test: Antiproliferative activity against human HCT15 cells after 72 hrs by MTS assay; type: functional, cell-based; conditions: HCT-15, 72 h; how it was run: as §2
[32] = tested on: HL-60; test: Cytotoxicity against human HL60 cells at 10^-5 M after 72 hrs by MTS assay; type: functional; conditions: HL-60, 72 h, read-out: GI; how it was run: as §1
[33] = Cytotoxicity against human MDA231 cells at 10^-6 M after 72 hrs by MTS assay; type: functional; conditions: MDA-MB-231, 72 h, read-out: GI; how it was run: as §3
[34] = tested on: HCT-15; test: Cytotoxicity against human HCT15 cells at 10^-5 M after 72 hrs by MTS assay; type: functional; conditions: HCT-15, 72 h, read-out: GI; how it was run: as §1
[35] = tested on: MCF7; test: Cytotoxicity against human MCF7 cells at 10^-5 M after 72 hrs by MTS assay; type: functional; conditions: MCF7, 72 h, read-out: GI
[36] = Cytotoxicity against human MDA231 cells at 10^-5 M after 72 hrs by MTS assay; type: functional; conditions: MDA-MB-231, 72 h, read-out: GI; how it was run: as §3
[37] = tested on: A549; test: Cytotoxicity against human A549 cells at 10^-6 M after 72 hrs by MTS assay; type: functional; conditions: A549, 72 h, read-out: GI; how it was run: as §1
[38] = species: Ovis aries; test: Inhibition of sheep brain tubulin polymerization at 10 uM
How it was run: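 Microtubule protein from sheep brain, purified by two assembly/disassembly cycles (37 °C/0 °C), in 100 mM MES pH 6.6, 1 mM EGTA, 0.5 mM MgCl₂. Compounds in DMSO were tested at a single concentration, with incubation at 37 °C for 10 min and then 0 °C for 5 min before measuring assembly rate, following a modified Guénard protocol.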

SMILES | inhibition of growth at 1 µM [1] | inhibition of growth at 1 µM [3] | inhibition of growth at 1 µM [4] | inhibition of growth at 10 µM [6] | inhibition of growth at 1 µM [9] | inhibition of growth at 1 µM [10] | inhibition of growth at 10 µM [11] | inhibition of growth at 1 µM [12] | inhibition of growth at 10 µM [13] | inhibition of growth at 1 µM [15] | inhibition of growth at 1 µM [16] | inhibition of growth at 10 µM [17] | inhibition of growth at 10 µM [19] | inhibition of growth at 10 µM [20] | inhibition of growth at 1 µM [21] | inhibition of growth at 1 µM [23] | inhibition of growth at 10 µM [24] | inhibition of growth at 1 µM [25] | inhibition of growth at 10 µM [26] | inhibition of growth at 10 µM [28] | other results
COc1ccc(/C(=C2\O[C@@H]([C@H](O)CO)[C@H]3OC(C)(C)O[C@@H]23)c2cc(OC)c(OC)c(OC)c2)cc1O | 1% | 10% | 0% | 81% | 6% | 11% | 73% | 16% | 8% | 12% | 1% | 90% | 58% | 58% | 15% | 6% | 95% | 5% | 77% | 58% | IC50 [2]: 0.69 µM; IC50 [5]: 6.51 µM; IC50 [7]: 2.97 µM; IC50 [8]: 0.61 µM; IC50 [14]: 1.49 µM; IC50 [18]: 0.45 µM; IC50 [22]: 1.1 µM; IC50 [27]: 0.82 µM; inhibition of growth at 1 µM [29]: 0%; inhibition of growth at 10 µM [30]: 95%; IC50 [31]: 0.63 µM; inhibition of growth at 10 µM [32]: 79%; inhibition of growth at 1 µM [33]: 0%; inhibition of growth at 10 µM [34]: 82%; inhibition of growth at 10 µM [35]: 43%; inhibition of growth at 10 µM [36]: 69%; inhibition of growth at 1 µM [37]: 0%
COc1cc(C(=C(COC(C)=O)COC(C)=O)c2ccc3ccccc3c2)cc(OC)c1OC | 0% | 11% | 10% | 46% | 0% | 8% | 81% | 17% | 22% | 19% | 0% | 83% | 20% | 15% | 12% | 12% | 6% | 4% | 62% | 45% | tubulin polymerization inhibition call (active/not active) [38]: inactive; inhibition of growth at 1 µM [29]: 18%; inhibition of growth at 10 µM [30]: 41%; inhibition of growth at 10 µM [32]: 82%; inhibition of growth at 1 µM [33]: 0%; inhibition of growth at 10 µM [34]: 65%; inhibition of growth at 10 µM [35]: 17%; inhibition of growth at 10 µM [36]: 74%; inhibition of growth at 1 µM [37]: 3%
COc1cc(C(=C(COC(C)=O)COC(C)=O)c2ccc3c(c2)OCO3)cc(OC)c1OC | 0% | 17% | 0% | 7% | 0% | 9% | 20% | 24% | 0% | 9% | 0% | 26% | 0% | 0% | 5% | 3% | 0% | 0% | 13% | 12% | tubulin polymerization inhibition call (active/not active) [38]: inactive; inhibition of growth at 1 µM [29]: 3%; inhibition of growth at 10 µM [30]: 24%; inhibition of growth at 10 µM [32]: 30%; inhibition of growth at 1 µM [33]: 0%; inhibition of growth at 10 µM [34]: 22%; inhibition of growth at 10 µM [35]: 11%; inhibition of growth at 10 µM [36]: 17%; inhibition of growth at 1 µM [37]: 0%
COc1cc(C(=C(COC(C)=O)COC(C)=O)c2cc(OC)c(OC)c(OC)c2)cc(OC)c1OC | 0% | 15% | 5% | 23% | 0% | 19% | 53% | 26% | 4% | 11% | 0% | 29% | 17% | 10% | 12% | 8% | 24% | 0% | 44% | 22% | tubulin polymerization inhibition call (active/not active) [38]: inactive; inhibition of growth at 1 µM [29]: 7%; inhibition of growth at 10 µM [30]: 36%; inhibition of growth at 10 µM [32]: 39%; inhibition of growth at 1 µM [33]: 0%; inhibition of growth at 10 µM [34]: 48%; inhibition of growth at 10 µM [35]: 44%; inhibition of growth at 10 µM [36]: 69%; inhibition of growth at 1 µM [37]: 0%
